Test results reported in ChEMBL document CHEMBL4000151, “Potent Small Agonists of Protease Activated Receptor 2” (ACS Med Chem Lett, 2016).
Active and inactive are the calls of the source. The calls are words filed in the database; no cut-off is given here. Non-standard residues stand in square brackets, D forms with d. Residues, ends and D or L forms follow the SMILES beside them. ξ: configuration not given here. *: point of attachment. Isoxazole(5-carbonyl) = O=C(c1ccno1)*; ξCha = NC(CC1CCCCC1)C(=O)O; ξChg = NC(C(=O)O)C1CCCCC1; Orn = NCCC[C@H](N)C(=O)O; 2Furoyl = O=C(c1ccco1)*

Tests used:
Plasma = experiment: Metabolic stability in rat plasma at 1 uM at pH 7.4 after 4 hrs by UPLC-MS analysis; format: ADME, cell-free; details: pH 7.4, 4 h
How it was run: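 Compound from DMSO stock added to a 1:1 mixture of PBS and rat plasma at 37 °C, 1 μM initial. Aliquots taken at 0 to 240 min and quenched in MeCN, then centrifuged. Supernatant analysed by UPLC-MS as % of t = 0 peak area; n = 3.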

CHO = experiment: Induction of intracellular calcium release in PAR2 deficient CHO cells at 100 uM measured for 300 secs by Fluo-3 AM dye-based fluorescence assay; format: functional, cell-based; details: Cricetulus griseus
How it was run: (§1)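 CHO cells stably expressing human PAR2 (wild-type or point mutant), or untransfected CHO cells, plated ~5 × 10^4/well overnight at 37 °C. Loaded 1 h at 37 °C with 4 μM Fluo-3 AM in HBSS with 1% FBS, then washed into HBSS with 2.5 mM probenecid and 20 mM HEPES, pH 7.4. Compound added over a concentration range. Ca2+ read 300 s (ex 495/em 520 nm); duplicates; normalized to calcimycin; EC50 from nonlinear regression.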

[1] = target: T1, Proteinase-activated receptor 2 (Homo sapiens, UniProt P55085); experiment: Agonist activity at human PAR2 expressed in CHO cells assessed as induction of intracellular calcium release measured for 300 secs by Fluo-3 AM dye-based fluorescence assay; format: functional, cell-based
T1 sequence (P55085 whole entry): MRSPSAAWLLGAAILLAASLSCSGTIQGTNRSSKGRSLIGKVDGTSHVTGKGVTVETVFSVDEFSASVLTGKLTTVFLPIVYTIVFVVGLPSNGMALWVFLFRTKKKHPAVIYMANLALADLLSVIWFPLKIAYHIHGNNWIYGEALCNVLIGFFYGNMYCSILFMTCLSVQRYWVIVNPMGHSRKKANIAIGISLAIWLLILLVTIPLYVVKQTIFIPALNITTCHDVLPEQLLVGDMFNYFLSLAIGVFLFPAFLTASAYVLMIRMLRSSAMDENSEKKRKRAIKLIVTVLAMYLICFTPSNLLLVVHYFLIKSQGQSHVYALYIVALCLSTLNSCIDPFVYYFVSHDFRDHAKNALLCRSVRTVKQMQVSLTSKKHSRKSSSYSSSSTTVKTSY
How it was run: as §1, with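 “range.” for “range. Ca2+ read 300 s (ex 495/em 520 nm); duplicates; normalized to calcimycin; EC50 from nonlinear regression.”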

[2] = target: Proteinase-activated receptor 2 (Homo sapiens) (UniProt P55085); experiment: Agonist activity at PAR2 in human PC3 cells assessed as induction of intracellular calcium release at 25 uM of first compound treatment followed by 100 uM of second compound treatment by Fluo-3 AM dye based fluorescence assay; format: functional, cell-based
[3] = target: Proteinase-activated receptor 2 (Homo sapiens) (UniProt P55085); experiment: Agonist activity at PAR2 in human MDA-MB-231 cells assessed as induction of chemotaxis at 100 nM incubated for 24 hrs cells preincubated with PAR2 antibody SAM11 prior to test compound addition by transwell migration assay; format: cell-based
How it was run: (§2)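 MDA-MB-231 cells lifted non-enzymatically into serum-free L-15 with 0.1% BSA and seeded at 2.5 × 10^5/insert on collagen-coated 5 μm transwell membranes, 3 h at 37 °C. Agonist at 100 nM placed in the bottom chamber for 24 h; SAM11 anti-PAR2 antibody (1 μg/mL) preincubated 30 min where used. Migrated cells stained with crystal violet and counted; chemotactic index = agonist/random migration.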

[4] = target: Proteinase-activated receptor 2 (Homo sapiens) (UniProt P55085); experiment: Agonist activity at PAR2 in human MDA-MB-231 cells assessed as induction of chemotaxis at 100 nM incubated for 24 hrs by transwell migration assay; format: cell-based; how it was run: as §2

| EC50 [1] [nM] | Compound | Activity (CHO) | also measured |
| --- | --- | --- | --- |
|  | NC(=O)[C@@H](NC(=O)[C@H](CC1CCCCC1)NC(=O)c1ccno1)C1CCCCC1 | inactive | Stability (Plasma): Stable |
| 300 | CC[C@H](C)[C@H](NC(=O)[C@H](CC(C)C)NC(=O)c1ccco1)C(=O)NCC(=O)N[C@@H](CCCN=C(N)N)C(=O)N[C@@H](CC(C)C)C(=O)N[C@@H](CCCN)C(N)=O (2Furoyl-LIGRL[Orn]-NH2) |  |  |
|  | CC[C@H](C)[C@H](NC(=O)[C@H](CC(C)C)NC(=O)c1ccco1)C(=O)NCC(=O)N[C@@H](CCCNC(=N)N)C(=O)N[C@@H](CC(C)C)C(=O)N[C@@H](CCCN)C(N)=O (2Furoyl-LIGRL[Orn]-NH2) | inactive | Activity [2]: inactive; Activity [3]: inactive; Activity [4]: Active |
| 200 | CC[C@H](C)[C@H](NC(=O)C(CC1CCCCC1)NC(=O)c1ccno1)C(=O)NCC(=O)N[C@@H](CCCNC(=N)N)C(=O)N[C@@H](CC(C)C)C(N)=O (stereo not given in full) ({Isoxazole(5-carbonyl)}-[ξCha]IGRL-NH2) |  |  |
| 80 | CC(C)C[C@H](NC(=O)[C@H](CCCNC(=N)N)NC(=O)CNC(=O)C(NC(=O)C(CC1CCCCC1)NC(=O)c1ccno1)C1CCCCC1)C(N)=O (stereo not given in full) ({Isoxazole(5-carbonyl)}-[ξCha][ξChg]GRL-NH2) |  |  |

| Compound | EC50 [1] [nM] | Activity (CHO) | also measured |
| --- | --- | --- | --- |
| H-SLIGKV-NH2 | 3000 |  |  |
